Results published in ChEMBL document CHEMBL3822407, “Design, synthesis and antiproliferative activity of novel 5-nitropyrimidine-2,4-diamine derivatives bearing alkyl acetate moiety” (Eur J Med Chem, 2016).
pIC50: −log10 of the molar value. Converted amounts (≈) assume the structure as drawn.

Assays:
[1] = system: MDA-MB-231; experiment: Antiproliferative activity against human MDA-MB-231 cells after 48 hrs by MTT assay; assay type: functional, cell-based; details: MDA-MB-231, 48 h
Outline: (§1)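 Cells kept in DMEM with 10% FBS and plated at 5 × 10³ per well, then allowed 24 h to attach at 37 °C. Compounds were dissolved as 20 mM DMSO stocks, diluted in medium to a range of concentrations, and applied for 48 h at 37 °C under 5% CO2, with 0.1% DMSO as control. MTT was added for 4 h, formazan dissolved in DMSO, and A570 read. IC50 is the mean of three independent experiments run in quadruplicate.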

[2] = system: A549; experiment: Antiproliferative activity against human A549 cells after 48 hrs by MTT assay; assay type: functional, cell-based; details: A549, 48 h; outline: as §1
[3] = system: MCF7; experiment: Antiproliferative activity against human MCF7 cells after 48 hrs by MTT assay; assay type: functional, cell-based; details: MCF7, 48 h; outline: as §1
[4] = system: HepG2; experiment: Antiproliferative activity against human HepG2 cells after 48 hrs by MTT assay; assay type: functional, cell-based; details: HepG2, 48 h; outline: as §1
[5] = system: HepG2; experiment: Cell cycle arrest in human HepG2 cells assessed as accumulation at G2/M phase at 1 uM after 48 hrs by propidium iodide staining based flow cytometry (reference value: 21.54%); assay type: functional
Outline: (§2)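 HepG2 cells grown to about 70% confluence and exposed to […] of compound for 48 h. Cells were then trypsinized, washed in PBS and fixed overnight in ice-cold 70% ethanol. They were treated with RNase (50, final) at 37 °C for 30 min, stained with propidium iodide (50, final), and phase distribution was measured by flow cytometry.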

[6] = system: HepG2; experiment: Cell cycle arrest in human HepG2 cells assessed as accumulation at G0/G1 phase at 20 uM after 48 hrs by propidium iodide staining based flow cytometry (reference value: 44.28%); assay type: functional; outline: as §2
[7] = system: HepG2; experiment: Cell cycle arrest in human HepG2 cells assessed as accumulation at subG1 phase at 5 uM after 48 hrs by propidium iodide staining based flow cytometry (reference value: 2.09%); assay type: functional; outline: as §2
[8] = system: HepG2; experiment: Cell cycle arrest in human HepG2 cells assessed as accumulation at subG1 phase at 1 uM after 48 hrs by propidium iodide staining based flow cytometry (reference value: 2.09%); assay type: functional; outline: as §2
[9] = Solubility in water at pH 1; assay type: physicochemical
[10] = system: HepG2; experiment: Cell cycle arrest in human HepG2 cells assessed as accumulation at S phase at 20 uM after 48 hrs by propidium iodide staining based flow cytometry (reference value: 28.95%); assay type: functional; outline: as §2
[11] = Solubility in water at pH 6.4; assay type: physicochemical
[12] = system: HepG2; experiment: Cell cycle arrest in human HepG2 cells assessed as accumulation at G2/M phase at 20 uM after 48 hrs by propidium iodide staining based flow cytometry (reference value: 21.54%); assay type: functional; outline: as §2
[13] = system: HepG2; experiment: Cell cycle arrest in human HepG2 cells assessed as accumulation at S phase at 1 uM after 48 hrs by propidium iodide staining based flow cytometry (reference value: 28.95%); assay type: functional; outline: as §2
[14] = system: HepG2; experiment: Cell cycle arrest in human HepG2 cells assessed as accumulation at G2/M phase after 48 hrs by propidium iodide staining based flow cytometry; assay type: functional; outline: as §2
[15] = system: HepG2; experiment: Cell cycle arrest in human HepG2 cells assessed as accumulation at G2/M phase at 5 uM after 48 hrs by propidium iodide staining based flow cytometry (reference value: 21.54%); assay type: functional; outline: as §2
[16] = system: HepG2; experiment: Potency index, ratio of fluorouracil IC50 to compound IC50 for human HepG2 cells; assay type: functional
[17] = system: HepG2; experiment: Cell cycle arrest in human HepG2 cells assessed as accumulation at G2/M phase at 10 uM after 48 hrs by propidium iodide staining based flow cytometry (reference value: 21.54%); assay type: functional; outline: as §2
[18] = system: HepG2; experiment: Cell cycle arrest in human HepG2 cells assessed as accumulation at G0/G1 phase at 10 uM after 48 hrs by propidium iodide staining based flow cytometry (reference value: 44.28%); assay type: functional; outline: as §2
[19] = system: HepG2; experiment: Cell cycle arrest in human HepG2 cells assessed as accumulation at subG1 phase at 20 uM after 48 hrs by propidium iodide staining based flow cytometry (reference value: 2.09%); assay type: functional; outline: as §2
[20] = system: HepG2; experiment: Cell cycle arrest in human HepG2 cells assessed as accumulation at S phase at 5 uM after 48 hrs by propidium iodide staining based flow cytometry (reference value: 28.95%); assay type: functional; outline: as §2
[21] = system: HepG2; experiment: Cell cycle arrest in human HepG2 cells assessed as accumulation at G0/G1 phase at 1 uM after 48 hrs by propidium iodide staining based flow cytometry (reference value: 44.28%); assay type: functional; outline: as §2
[22] = system: HepG2; experiment: Cell cycle arrest in human HepG2 cells assessed as accumulation at subG1 phase at 10 uM after 48 hrs by propidium iodide staining based flow cytometry (reference value: 2.09%); assay type: functional; outline: as §2
[23] = system: HepG2; experiment: Cell cycle arrest in human HepG2 cells assessed as accumulation at G0/G1 phase at 5 uM after 48 hrs by propidium iodide staining based flow cytometry (reference value: 44.28%); assay type: functional; outline: as §2
[24] = system: HepG2; experiment: Cell cycle arrest in human HepG2 cells assessed as accumulation at S phase at 10 uM after 48 hrs by propidium iodide staining based flow cytometry (reference value: 28.95%); assay type: functional; outline: as §2

| SMILES | pIC50 [1] | pIC50 [2] | pIC50 [3] | pIC50 [4] | further results |
| --- | --- | --- | --- | --- | --- |
| CCOC(=O)CN(Cc1ccccc1)c1nc(Nc2ccc(Cl)cc2)ncc1[N+](=O)[O-] | 4.46 | < 4.00 | < 4.00 | 4.51 | – |
| CCOC(=O)CN(Cc1ccccc1)c1nc(NCCc2ccccc2)ncc1[N+](=O)[O-] | 4.65 | 4.06 | 4.68 | 4.98 | Activity [5]: 25.46%; Activity [6]: 29.86%; Activity [7]: 3.85%; Activity [8]: 5.08%; solubility [9]: 80.5 µg/mL (≈ 185 µM); Activity [10]: 25.75%; solubility [11]: 3 µg/mL (≈ 6.89 µM); Activity [12]: 36.85%; Activity [13]: 28.08%; Activity [14]: Dose-dependent effect; Activity [15]: 30.83%; Ratio IC50 [16]: 3; Activity [17]: 31.94%; Activity [18]: 30.91%; Activity [19]: 4.91%; Activity [20]: 28.28%; Activity [21]: 34.03%; Activity [22]: 4.8%; Activity [23]: 31.26%; Activity [24]: 27.02% |
| COC(=O)CN(C)c1nc(NCc2ccccc2)ncc1[N+](=O)[O-] | 4.21 | 4.10 | 4.07 | < 4.00 | – |
| CCOC(=O)CNc1nc(Nc2ccc(OC)cc2)ncc1[N+](=O)[O-] | 4.49 | < 4.00 | < 4.00 | < 4.00 | – |
| COC(=O)CN(C)c1nc(NCCc2ccccc2)ncc1[N+](=O)[O-] | 4.35 | 4.43 | 4.49 | 4.06 | – |
| CCOC(=O)CNc1ncc([N+](=O)[O-])c(N(CC(=O)OCC)Cc2ccccc2)n1 | 4.03 | < 4.00 | < 4.00 | 4.35 | – |
| COC(=O)CN(C)c1nc(Nc2ccc(Cl)cc2)ncc1[N+](=O)[O-] | 4.67 | 4.63 | 4.22 | 4.30 | – |
| CCOC(=O)CNc1nc(Nc2ccccc2)ncc1[N+](=O)[O-] | 4.26 | < 4.00 | < 4.00 | < 4.00 | – |
| CCOC(=O)CN(Cc1ccccc1)c1nc(NC2CCN(S(C)(=O)=O)CC2)ncc1[N+](=O)[O-] | 4.12 | < 4.00 | < 4.00 | 4.24 | – |
| COC(=O)CN(C)c1nc(Nc2cc(OC)c(OC)c(OC)c2)ncc1[N+](=O)[O-] | 4.59 | < 4.00 | 4.38 | 4.58 | – |
| CCOC(=O)CN(Cc1ccccc1)c1nc(Nc2cc(OC)c(OC)c(OC)c2)ncc1[N+](=O)[O-] | 4.39 | < 4.00 | < 4.00 | 4.42 | – |
| CCOC(=O)CNc1nc(Nc2cccc(OC)c2)ncc1[N+](=O)[O-] | 4.50 | 4.44 | 4.45 | < 4.00 | – |
| CCOC(=O)CNc1nc(Nc2ccc(Cl)cc2)ncc1[N+](=O)[O-] | 4.26 | < 4.00 | < 4.00 | < 4.00 | – |
| COC(=O)CN(C)c1nc(Nc2cccc(OC)c2)ncc1[N+](=O)[O-] | 4.24 | 4.50 | 4.03 | 4.13 | – |
| CCOC(=O)CNc1nc(NCCc2ccccc2)ncc1[N+](=O)[O-] | 4.66 | 4.32 | < 4.00 | 4.15 | – |
| CCOC(=O)CN(Cc1ccccc1)c1nc(Nc2cccc(OC)c2)ncc1[N+](=O)[O-] | 4.33 | < 4.00 | < 4.00 | 4.56 | – |
| COC(=O)CN(C)c1nc(Nc2ccccc2)ncc1[N+](=O)[O-] | < 4.00 | < 4.00 | < 4.00 | < 4.00 | – |
| CCOC(=O)CNc1nc(NCc2ccccc2)ncc1[N+](=O)[O-] | 4.65 | 4.13 | 4.28 | < 4.00 | – |
| CCOC(=O)CN(Cc1ccccc1)c1nc(NCc2cccc(OC)c2)ncc1[N+](=O)[O-] | 4.09 | < 4.00 | 4.24 | 4.47 | – |
| CCOC(=O)CN(Cc1ccccc1)c1nc(NCc2ccccc2)ncc1[N+](=O)[O-] | 4.08 | < 4.00 | < 4.00 | 4.68 | – |
| CCOC(=O)CNc1nc(NC2CCN(S(C)(=O)=O)CC2)ncc1[N+](=O)[O-] | 4.09 | < 4.00 | < 4.00 | < 4.00 | – |
| COC(=O)CN(C)c1nc(NC2CCN(S(C)(=O)=O)CC2)ncc1[N+](=O)[O-] | 4.22 | < 4.00 | < 4.00 | < 4.00 | – |
| O=c1[nH]cc(F)c(=O)[nH]1 [FLUOROURACIL] | – | – | 4.52 | – | – |
| CCOC(=O)CN(Cc1ccccc1)c1nc(Nc2ccccc2)ncc1[N+](=O)[O-] | < 4.00 | < 4.00 | < 4.00 | 4.35 | – |
